Source: ChEMBL document CHEMBL4513216, “Probing the Open Global Health Chemical Diversity Library for Multistage-Active Starting Points for Next-Generation Antimalarials” (ACS Infect Dis, 2020)

Test: Toxicity liver stage against HepG2, at 10uM
Type: cell-based
Parameters: test concentration 10 uM, cell line HepG2-A16-CD81EGFP
Conditions: human, HepG2-A16-CD81EGFP cells; read-out: INHIBITION
How it was run: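 Uninfected HepG2-A16-CD81EGFP cells, 3 × 10^3 per well, 1536-well, plated on prespotted compound at 10 μM final, parasite-free screening media added to match infected plates; puromycin 10 μM positive, DMSO 0.5% negative; run in parallel with 48 h PbLuc assay at 37 °C, 5% CO2; viability by CellTiter-Glo luminescence, normalized to controls.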

Row | Compound | cytotoxicity at 10 µM [%]
1 | CC(=O)c1c(N(C)C)ccnc1C(F)(F)F | 1.1
2 | COC(=O)[C@H]1CN(C(=O)NC(C)C)CCN1C(=O)c1cccs1 | -0.832
3 | CC(C)NC(=O)NC[C@H]1OC[C@@H](NCc2ccc(F)cc2)[C@@H]1O | 2.07
4 | COc1ccc(CCNC(=O)NC2CC(=O)N(c3ccccc3)C2)cc1 (stereo not drawn) | -48
5 | CCNC(=O)N1CC(c2nc(Cc3ccccc3)no2)C1 | -2.98
6 | CN(CC(=O)N1CCC(Oc2ccc(C(F)(F)F)cn2)CC1)S(C)(=O)=O | 1.97
7 | COc1ccc(S(=O)(=O)NCCC(O)c2cc(C)oc2C)c(C)c1 (stereo not drawn) | -0.165
8 | CN(C)CC(=O)N1Cc2cc(-c3cc[nH]n3)ccc2C1c1cnco1 (stereo not drawn) | 21.4
9 | CCN1C(=O)C2(CCOCC2)c2cc(NC(=O)COC)ccc21 | -0.82
10 | O=C(C1CCOCC1)N1CCO[C@H]2[C@@H](OCC3CC3)CC[C@@H]21 | -6.22
11 | COc1ccccc1C1CC(=O)Nc2c1c(=O)[nH]n2C(C)C (stereo not drawn) | -4.08
12 | CC(O)CNC(=O)c1nc(Cc2c(Cl)cccc2Cl)no1 (stereo not drawn) | 3
13 | CC(C)n1[nH]c(=O)c2c1NC(=O)CC2c1ccc2ncccc2c1 (stereo not drawn) | 9.76
14 | COc1cc(N2C[C@H]3OCC[C@H]3[C@H](C(=O)NC3CC3)C2)ncn1 | -8.83
15 | CC1CCN(C(=O)C(C)Oc2ccc3c(c2)OCO3)CC1 (stereo not drawn) | -1.9
16 | Cc1ccc(-c2snnc2C(=O)NCCCO)cc1 | 6.67
17 | CC1=C(C(N)=O)C(c2cn(C)nc2C)N2C(=O)CSC2=N1 (stereo not drawn) | 4.43
18 | O=C(COCc1nc(-c2ccncc2)no1)N1CCCCC1 | 5.4
19 | Cc1cccc(CNC(=O)CC2CCN(S(C)(=O)=O)CC2)n1 | -1.57
20 | CC(=O)N1CCC(c2cnc(NC3CCOCC3)cn2)CC1 | -3.73
21 | O=C1CN(C(=O)C2CN(c3ccc(F)cc3)CCO2)CCN1 (stereo not drawn) | 3.04
22 | O=C(c1cc(-c2cccnc2)[nH]n1)N1CCCC(c2cnccn2)C1 (stereo not drawn) | 6.21
23 | CN(C)S(=O)(=O)N1CC(c2nc(N)ncc2-c2ccc(F)cc2)C1 | -4.64

Row | Compound | cytotoxicity at 10 µM [%]
24 | Cn1ccnc1CN1CCC(CCCc2ccccn2)(C(N)=O)CC1 | -1.31
25 | O=C(NCC1(O)COCCN(Cc2cccc(O)c2)C1)c1cscn1 (stereo not drawn) | -2.28
26 | Cc1cncnc1C1CCN(CCO)CC1 | -7.26
27 | O=C(O)c1cncc(Cc2cccc(F)c2)c1 | 5.31
28 | Cc1nc(C2CN(C)CCO2)cc(N2CCC(C(N)=O)CC2)n1 (stereo not drawn) | -22.8
29 | CNc1nccnc1C1CCN(C(C)C)CC1 | -25.2
30 | Cc1nnc(NCc2ccc(SC(F)F)cc2)o1 | 6.48
31 | CN1CCCN(S(=O)(=O)c2cn(C)cn2)c2cc(F)ccc21 | 6.06
32 | Brc1ccc(NCCCOC2CCOCC2)nc1 | 1.52
33 | Cc1ncsc1C(=O)NCC1SCCc2ccccc21 (stereo not drawn) | -8.21
34 | CCN(CC)C(=O)CN(C)C(=O)c1cccn1CCc1ccccc1 | 1.98
35 | CC(O)(CNc1ccc(Cl)c(C#N)n1)c1ccsc1 (stereo not drawn) | 3.39
36 | O=C1CC2(CCSC2)C(=O)N1Cc1coc(-c2ccc(F)cc2)n1 (stereo not drawn) | 6.88
37 | N#Cc1ccccc1CN1CCC(CN2CCOCC2)C1 (stereo not drawn) | -4.5
38 | CNS(=O)(=O)c1ccc(C(=O)NCc2ccnc(OC)c2)cc1 | 2.86
39 | CNC(=O)c1cccnc1NCCOc1ccc(CC#N)cc1 | -1.53
40 | Cc1csc(C(C)(C)NCc2ncc(-c3ccccc3)o2)n1 | 7.95
41 | COc1ccc(C(=O)NCC(=O)N(Cc2ccsc2)C2CC2)cc1OC | 0.995
42 | Cn1c(=O)ccn(CC(=O)Nc2cnccc2O)c1=O | 2.13
43 | CCOc1ccc(NS(=O)(=O)c2cc(C)c(C(=O)O)s2)c(C)c1 | -3.21
44 | O=C(Cc1cccc(F)c1)NCCNCC1CNc2ccnn2C1 (stereo not drawn) | 2.04
45 | Cn1cnc(S(=O)(=O)N2CCOCC2)c1Cl | 5.9
46 | COC(=O)CN1CCN(c2cccc(C)c2)CC1 | 3.54

Row | Compound | cytotoxicity at 10 µM [%]
47 | O=C(c1ccc(-c2ccccc2)[nH]c1=O)N1CCCn2ncnc21 | 1.46
48 | COc1ncc(C)cc1NC(=O)COCC(F)(F)F | -5.42
49 | Cc1nnc(CN2CCC(Oc3ccc(C)c(C)c3)CC2)o1 | 7.27
50 | Cc1cn(-c2ccccc2)nc1NS(=O)(=O)c1ccc(C(=O)O)cc1F | -2.59
51 | O=C(NCCCn1nc2ccccn2c1=O)NCC(C1CC1)C1CC1 | 6.01
52 | CC(C)C1CN(S(=O)(=O)c2cccc(C#N)c2)CCS1 (stereo not drawn) | 1.06
53 | O=C(Nc1nnc(N2CCCCC2)[nH]1)c1cccs1 | -10.7
54 | CC(C)c1ocnc1C(=O)N1CCCC(c2ccn[nH]2)C1 (stereo not drawn) | -3.92
55 | OC(CN(Cc1ccccc1)Cc1ccncc1)c1ccco1 (stereo not drawn) | 24.7
56 | CC(=O)N1CCC(NC(=O)N2CCCC2c2ccsc2)CC1 (stereo not drawn) | 0.421
57 | Cc1nn(C)c(Oc2ccccc2)c1CNC1CCCCNC1=O (stereo not drawn) | 2.56
58 | CC(C)Cc1nc(CNCc2cccc(N3CCCC3=O)c2)no1 | 0.753
59 | Cc1noc(C)c1CCC(=O)N1CCn2cccc2C1C (stereo not drawn) | -0.376
60 | Cn1cnc2cc(C(=O)NS(=O)(=O)CC3CCCC3)ccc21 | -3.2
61 | Cc1csc(N2CCN(CCCN3CCCC3=O)CC2)n1 | 3.92
62 | O=C(NCCCn1cccn1)c1csc2c1CCCC2 | -10.2
63 | O=S(=O)(Cc1ccccc1)NCc1ccnc(O)c1 | -1.2
64 | COC(=O)CCNC(=O)C1CC(=O)N(C2CCCC2)C1 (stereo not drawn) | -22.9
65 | CSC(C)(C)CNC(=O)NC1CCSCC1 | 17.5
66 | N#Cc1cccnc1NCCNC(=O)N1CCCSCC1 | -10.8
67 | CCc1nnc2n1CCN(Cc1csc(-c3cnn(C)c3)n1)C2 | 18.4
68 | N#Cc1ncn(CC(=O)Nc2cc(Cl)ccc2F)n1 | -2.75
69 | CCc1nnc2n1CC(CNCc1ccncc1)CC2 (stereo not drawn) | -15.1

Row | Compound | cytotoxicity at 10 µM [%]
70 | CCn1nc(C)c(CCNC(=O)C2CCCN(C(C)=O)C2)c1C (stereo not drawn) | -20.8
71 | Cc1nc2c(c(=O)n1C)CN(C(=O)C1CCCN(C(N)=O)C1)C2 (stereo not drawn) | -2.38
72 | COCc1nc(N(C)CCSc2ccccc2)c2cnn(C)c2n1 | 1.98
73 | CCC(=O)c1ccc(OCC(=O)N2CCNCC2C(=O)NC2CC2)cc1 (stereo not drawn) | -3.28
74 | CC(C)(C)c1noc(-c2nc3c([nH]2)CCCNC3=O)n1 | -3.83
75 | COc1ccc(C(=O)C2CCCN(Cc3ccccc3O)C2)c(OC)c1 (stereo not drawn) | 5.45
76 | CCNC(=O)[C@@H]1C[C@H](NC(=O)c2cc(CC)n[nH]2)CN1Cc1ccsc1 | -5.92
77 | Clc1cc(NCc2ncc[nH]2)nc2[nH]ccc12 | 6.68
78 | Cc1cnc(NC(=O)c2cccc(CN(C)Cc3ccno3)c2)s1 | 61.3
79 | Cc1cn2cc(C(=O)NC3CCCN(c4ncccn4)C3)ccc2n1 (stereo not drawn) | 12.1
80 | Cc1cc(CN(C)C(=O)CN2CC3(CCNCC3)OC2=O)no1 | 3.19
81 | CC(Cc1cn(CCc2nnn[nH]2)nn1)c1ccccc1 (stereo not drawn) | 3.78
82 | CC(C)n1cnnc1CN(C)Cc1cnc(-c2ccco2)nc1 | 10.8
83 | Cc1cnc(NCCc2c[nH]cn2)nc1-c1ccnn1C | -2.53
84 | CC(C)NC(=O)CN1CCN(CC2CCOc3ccccc3C2)CC1 (stereo not drawn) | -1.72
85 | O=C(O)[C@@H]1CN(C(=O)c2cc(C3CC3)n[nH]2)C[C@H]1c1cccc(F)c1 | -9
86 | COc1ccc2c(c1)CCN(CCC(=O)O)CC2 | -9.21
87 | COCc1ncc(CN2CCC(Oc3ccccc3OC)CC2)cn1 | -1.77
88 | CCN(CC)S(=O)(=O)N(CC)Cc1ccc2c(c1)OCCO2 | 4.66
89 | COC(=O)C(NC(=O)CCOC(C)C)c1cc(F)ccc1F (stereo not drawn) | -4.11
90 | Cc1nc(C)c(CN2CCC(N(C)Cc3noc(C4CC4)n3)C2)s1 (stereo not drawn) | -20
91 | CC1CN(CC(=O)NCc2ccccn2)CCN1Cc1nccn1C (stereo not drawn) | -4.07
92 | CCc1noc(C)c1C(=O)N1CCCC(n2nc(C)nc2C)C1 (stereo not drawn) | -7.01

Row | Compound | cytotoxicity at 10 µM [%]
93 | Cc1ccc(C(=O)N2CCN(CC(C)O)CC2)cc1S(C)(=O)=O (stereo not drawn) | -2.96
94 | CCc1nnc2n1CCN(C(=O)c1ccc(-c3ccco3)[nH]c1=O)C2 | -11.5
95 | Cc1nc(C)n(CC2CCCN(CCOc3ccc(C#N)cc3)C2)n1 (stereo not drawn) | -1.55
96 | Cn1cnc2c1CCN(Cc1csc(C3CCCC3)n1)C2 | -12.3
97 | COCCOc1ncccc1C(=O)N1CCCC(n2ccnc2C)C1 (stereo not drawn) | -7.52
98 | CCN(CC)C(=O)c1ccc(-n2ncc(C#N)c2N)cc1 | 0.796
99 | CCOc1ncccc1NC(=O)NC1CCN(c2ncccn2)CC1 | -33.3
100 | Cc1nn(C)c(C)c1C1CCCN1Cc1nc2ccccc2o1 (stereo not drawn) | -20.6
101 | CC(=O)N(Cc1ncc(C)o1)C1CCN(Cc2ccccc2F)C1 (stereo not drawn) | -8.08
102 | C1CC(NCc2nnc(C3CC3)o2)CN(Cc2noc(C3CC3)n2)C1 (stereo not drawn) | -19
103 | O=C(NCCC(=O)N1CCCc2ccccc21)c1cc(F)cc(F)c1 | -6.14
104 | CC(C)c1nc(CN2CCCC(O)C2)cs1 (stereo not drawn) | -7.13
105 | CCc1noc(CN2CCN(C(=O)c3ccccn3)CC2)n1 | -0.775
106 | Cc1ccc(CSCCn2nc3ccccn3c2=O)cc1 | 5.64
107 | N#Cc1ccnc(N2CCN(C(=O)NC3CCS(=O)(=O)C3)CC2)c1 (stereo not drawn) | -6.83
108 | CCN(CC)Cc1cc(=O)n2c(n1)CN(C(=O)c1ccnnc1)CCC2 | 6.66
109 | O=C(NC[C@]12COC[C@H]1CN(Cc1nccs1)C2)N1CCCC1 | -7.27
110 | Cc1nc(CN2CC[C@H]3[C@@H]2CCC(=O)N3c2cnn(C)c2)cs1 | 11.3
111 | COc1cc(N2CC[C@@H]3O[C@H](C(=O)N(C)C)C[C@@H]32)ncn1 | 1.14
112 | CC(=O)N(C)C1CCC2(CC1)CNC(=O)c1cc(C)ccc1O2 (stereo not drawn) | -35.4
113 | O=c1[nH]c2cn(-c3ccc(Cl)cc3)c(=O)n2[nH]1 | 2.43
